Here are results for 34 molecules from ChEMBL document CHEMBL1148431, “Structure-activity relationships of novel potent MurF inhibitors” (Bioorg Med Chem Lett, 2004).

The target in this assay is T1, UDP-N-acetylmuramoylalanine-D-glutamyl-lysine-D-alanyl-D-alanine ligase (Streptococcus pneumoniae R6, UniProt Q8DNV6).
T1 sequence (Q8DNV6 whole entry): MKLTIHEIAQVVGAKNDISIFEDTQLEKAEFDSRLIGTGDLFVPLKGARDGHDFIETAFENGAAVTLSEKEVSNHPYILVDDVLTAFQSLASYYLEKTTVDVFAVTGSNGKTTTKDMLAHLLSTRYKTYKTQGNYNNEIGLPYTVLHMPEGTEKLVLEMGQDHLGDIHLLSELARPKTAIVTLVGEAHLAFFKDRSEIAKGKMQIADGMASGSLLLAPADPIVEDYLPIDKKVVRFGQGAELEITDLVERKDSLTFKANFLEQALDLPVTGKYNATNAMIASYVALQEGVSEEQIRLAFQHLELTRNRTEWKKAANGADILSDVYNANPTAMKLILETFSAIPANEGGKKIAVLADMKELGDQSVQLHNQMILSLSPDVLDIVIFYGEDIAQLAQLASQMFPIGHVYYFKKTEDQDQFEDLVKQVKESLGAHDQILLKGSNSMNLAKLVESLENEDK
Put plainly: Antibacterial activity against UDP-MurNAc-pentapeptide synthetase from Streptococcus pneumoniae. Put shortly: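 Activity was read as radiolabeled free phosphate released. IC50 was read graphically from four-point concentration plots spanning it. Each point is the mean of at least two determinations, and each IC50 the mean of at least two independent plots.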
One may read the IC50 as the concentration that gives 50% inhibition. High values mean lower potency, low ones higher potency. Molecule `N#Cc1c(NC(=O)c2cc(S(=O)(=O)N3CCOCC3)c(F)cc2Cl)sc2c1CCC2` displayed a 50% inhibitory concentration (IC50) of 6.4 µM. This counts as single-digit micromolar.
In the case of `CCN(CC)S(=O)(=O)c1ccc(Cl)c(C(=O)Nc2sc3c(c2C(N)=O)CCC3)c1`, the midpoint of inhibition, the IC50, lay at 66 µM.
With `N#Cc1c(NC(=O)c2cc(S(=O)(=O)N3CCOCC3)c(Cl)cc2Cl)sc2c1CCC(c1ccc(O)cc1)C2` (centres undefined), the IC50 was determined as 0.022 µM.
`CCN(CC)S(=O)(=O)c1ccc(Cl)c(C(=O)Nc2sc3c(c2C#N)CCC3)c1` returned an IC50 of 8 µM. This IC50 lies about 360-fold higher than the previous one.
With `CN(C)CCCNc1ccc(S(=O)(=O)N2CCOCC2)cc1C(=O)Nc1sc2c(c1C#N)CCC2`, 74 µM corresponded to half-maximal inhibition (IC50).
With `N#Cc1c(NC(=O)c2cc(S(=O)(=O)N3CCOCC3)ccc2Cl)sc2c1CCCCC2`, the IC50 is 4.2 µM.
`N#Cc1c(NC(=O)c2cc(S(=O)(=O)Nc3ccccc3)ccc2Cl)sc2c1CCC2`: the IC50 came out at 26 µM.
Turning to `N#Cc1c(NC(=O)c2cc(S(=O)(=O)N3CCOCC3)c(Cl)cc2Cl)sc2c1CCC2`, the IC50 is 0.3 µM. This IC50 is about 87-fold lower than that of the molecule before.
Molecule `N#Cc1c(NC(=O)c2cc(S(=O)(=O)N3CCOCC3)ccc2Cl)sc2c1CCCC2` had an IC50 of 1.7 µM. Against the preceding molecule, the IC50 is about 5.7-fold higher.
Molecule `CCN(CC)S(=O)(=O)c1cc(C(=O)Nc2sc3c(c2C#N)CCC3)c(Cl)cc1Cl` returned an IC50 of 5.2 µM.
Regarding `CCN(CC)S(=O)(=O)c1ccc(Cl)c(C(=O)Nc2sc3c(c2C#N)CCC(c2ccc(O)cc2)C3)c1` (centres undefined), the IC50 was determined as 0.054 µM.
In the case of `CNS(=O)(=O)c1ccc(Cl)c(C(=O)Nc2sc3c(c2C#N)CCC3)c1`, 15 µM corresponded to half-maximal inhibition (IC50). Compared with the last molecule, the IC50 is about 280-fold higher.
`CCN(CC)S(=O)(=O)c1cc(C(=O)Nc2sc3c(c2C#N)CCC(c2ccc(O)cc2)C3)c(Cl)cc1Cl` (centres undefined) had an IC50 of 0.067 µM.
For `CCN(CC)S(=O)(=O)c1ccc(Cl)c(C(=O)Nc2sc3c(c2C#N)CCCC3)c1`, the half-inhibitory concentration (IC50) stood at 1.4 µM.
As to `CCN(CC)S(=O)(=O)c1ccc(Cl)c(C(=O)N(C)c2sc3c(c2C#N)CCC3)c1`, the IC50 was > 100 µM.
Molecule `CNc1cc(Cl)c(C(=O)Nc2sc3c(c2C#N)CCC3)cc1S(=O)(=O)N1CCOCC1` had a half-maximal inhibitory concentration (IC50) of 62 µM.
Under `CCOC(=O)c1c(NC(=O)c2cc(S(=O)(=O)N(CC)CC)ccc2Cl)sc2c1CCC2` stands > 100 µM; under `CCOC(=O)C1CCc2c(sc(NC(=O)c3cc(S(=O)(=O)N(CC)CC)ccc3Cl)c2C#N)C1` (centres undefined), 6 µM; under `CCOc1ccc(S(=O)(=O)N2CCOCC2)cc1C(=O)Nc1sc2c(c1C#N)CCC2`, > 100 µM.
`CCN(CC)S(=O)(=O)c1ccc(Cl)c(C(=O)Nc2sc3c(c2C#N)CCCCC3)c1` showed an IC50 of 3.4 µM.
Molecule `N#Cc1c(NC(=O)c2cc(S(=O)(=O)N3CCOCC3)c(Cl)cc2Cl)sc2c1CCCC2` gave a concentration for half-maximal inhibition (IC50) of 1 µM. This IC50 lies about 3.4-fold lower than the previous one.
`CN(C)c1ccc(S(=O)(=O)N2CCOCC2)cc1C(=O)Nc1sc2c(c1C#N)CCC2`: the 50% inhibitory concentration (IC50) was > 100 µM.
In the case of `CC(COc1ccc(S(=O)(=O)N2CCOCC2)cc1C(=O)Nc1sc2c(c1C#N)CCC2)c1ccccc1` (centres undefined), the half-maximal inhibitory concentration (IC50) is > 100 µM.
Molecule `N#Cc1c(NC(=O)c2cc(S(=O)(=O)N3CCOCC3)c(Cl)cc2Cl)sc2c1CCC(c1ccccc1)C2` (centres undefined) had an IC50 of 0.07 µM.
For the molecule `N#Cc1c(NC(=O)c2cc(S(=O)(=O)N3CCOCC3)ccc2Cl)sc2c1CCC2`, inhibition was half-maximal at 9 µM (IC50).
With `N#Cc1c(NC(=O)c2cc(S(=O)(=O)N3CCOCC3)ccc2Br)sc2c1CCC2`, 4.2 µM corresponded to half-maximal inhibition (IC50). Against the preceding molecule, the IC50 is about 2.1-fold lower.
For `N#Cc1c(NC(=O)c2cccc(S(=O)(=O)N3CCOCC3)c2)sc2c1CCC2`, the half-maximal inhibitory concentration (IC50) was > 100 µM.
With `CCN(CC)S(=O)(=O)c1ccc(Cl)c(C(=O)Nc2sc3c(c2CNC(C)=O)CCC3)c1`, the half-inhibitory concentration (IC50) was > 100 µM.
For `CN(C)CCCNS(=O)(=O)c1ccc(Cl)c(C(=O)Nc2sc3c(c2C#N)CCC3)c1`, the concentration for half-maximal inhibition (IC50) is > 100 µM.
Under `CCN(CC)S(=O)(=O)c1ccc(Cl)c(C(C)Nc2sc3c(c2C#N)CCC3)c1` (centres undefined) stands > 100 µM; under `CCN(CC)S(=O)(=O)c1ccc(Cl)c(CNc2sc3c(c2C#N)CCC3)c1`, > 100 µM.
With `N#Cc1c(NC(=O)c2cc(S(=O)(=O)N3CCOCC3)c(NCCCO)cc2Cl)sc2c1CCC2`, the IC50 was > 100 µM.
For the molecule `CN(C)CCCNc1cc(Cl)c(C(=O)Nc2sc3c(c2C#N)CCC3)cc1S(=O)(=O)N1CCOCC1`, the IC50 is > 100 µM.
With `CCN(CC)S(=O)(=O)c1ccc(Cl)c(C(=O)Nc2sc3c(c2CN)CCC3)c1`, the half-maximal inhibitory concentration (IC50) was > 100 µM.
